Blank lines part the entries; values can stand above or below the compound they belong to.
Columns and labels:
[1] = Stability in phosphate buffer; type: physicochemical; details: phosphate buffer pH 7.4, 37 °C
Neutrophil granulocytes = experiment: Neutrophil granulocyte respiratory burst; type: cell-based; details: relative to ingenol disoxate
How it was run: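 Human neutrophils isolated from buffy coats by sedimentation, Lymphoprep density centrifugation and erythrocyte lysis. Plated at 2.5 × 10^5 cells/well in HBSS with Ca2+/Mg2+, 0.1% BSA and 5 mM glucose. Titrated test compound premixed with 10 µM hydroethidine for 40 min at ambient temperature; fluorescence ex 485/em 579 nm.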

[2] = tested on: IL-8 release from primary epidermal keratinocytes; experiment: Keratinocyte IL-8 release; type: cell-based, human; details: relative to ingenol disoxate
How it was run: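 Primary adult human epidermal keratinocytes seeded at 1 × 10^4 cells/well in serum-free EpiLife with HKGS, overnight at 37 °C. Titrated test compound applied for 6 h. Secreted IL-8 measured by MSD 4-spot plates or HTRF. The EC50 is the concentration giving 50% of the maximum reached by a reference ingenol ester, from four experiments.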

[3] = cited from earlier work
B16 melanoma = B16 melanoma mouse model; type: in vivo; details: 0.1% in hydroalcoholic gel, topical, two consecutive days; at 3 months
How it was run: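 Female C57BL/6J mice aged 8–10 weeks received 5 × 10^5 B16 cells intradermally in the flank. Once nodules were visible, tumours were measured by caliper (volume […]) and mice split into cohorts of 8–10 with equal volumes. Treatment was topical, 20 µL of 0.1% hydroalcoholic gel on two consecutive days. The endpoint was a tumour above 250 mm3 or ulceration.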

[4] = First tier chemical stability assessment in aqueous buffer; type: physicochemical; details: aqueous buffer pH 7.4; 16 h, room temperature
UV-induced skin tumors = experiment: UV-induced skin cancer mouse model; type: in vivo; details: two consecutive days
[5] = tested on: primary epidermal keratinocytes; experiment: Keratinocyte proliferation; type: cell-based, human; details: concentrations from 100 nM to 10 µM; 72 h
How it was run: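 Primary adult human epidermal keratinocytes (log phase) at 4 × 10^3 cells/well in serum-free EpiLife with HKGS, overnight at 37 °C. Exposed to titrated test compound for 72 h. Proliferation read as DNA content with CyQUANT Direct stain. Percent inhibition normalised to 1 µM geldanamycin.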

[6] = tested on: primary epidermal keratinocytes; experiment: Keratinocyte viability and caspase 3/7 activation; type: cell-based, human; details: growth-arresting concentrations (100 nM and above); 72 h
[7] = tested on: keratinocyte differentiation markers (INVL, TGM1, FLG, LOR) in primary human epidermal keratinocytes; experiment: Real-time quantitative PCR of keratinocyte differentiation markers; type: cell-based
How it was run: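 Primary human epidermal keratinocytes in low-calcium EpiLife (0.06 mM CaCl2) were given 100 nM test compound for 72 h, with or without 500 nM bisindolylmaleimide I for 30 min beforehand. High-calcium medium (1.8 mM) served as the differentiation reference. KRT1, KRT10, INVL, TGM1, FLG and LOR measured by qPCR, normalised to PPIA, RPLP0, GAPDH and TBP and expressed relative to vehicle. Two donors.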

[8] = Stability in hydroalcoholic gel; type: physicochemical; details: for Largest single impurity (5-isomer re-arrangement product): 0.05% w/v gel, 25 °C/60%RH
How it was run: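 Hydroalcoholic gel at pH 2.8 in citrate buffer, containing benzyl alcohol and isopropanol. For assay, 0.4 g gel was dispersed in 0.1% phosphoric acid/acetonitrile 50:50 and diluted to 10.0 mL. Reverse-phase UHPLC on an HSS C18 column with a 50–95% acetonitrile gradient and UV at 220 nm, against an external reference standard. Run in duplicate.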

[9] = Local skin reaction in guinea pigs; type: in vivo, guinea pig; details: single topical application, 0.015% and 0.05% gel; hairless guinea pigs
How it was run: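 Seven female IAF hairless guinea pigs (Crl:HA-Hr Hr) received 10 µL of 0.015% or 0.05% gel, or vehicle, on five 2 cm2 flank fields, one condition per field. LSR was scored daily for up to 4 days as a composite of edema, erythema, ulceration and subcutaneous bleeding. Four animals were killed at 24 h for 4 mm punch biopsies and H&E sections.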

Distribution coefficient = type: physicochemical; details: octanol/citrate buffer, pH 3
[10] = Skin penetration in a Franz chamber diffusion set-up; type: in vitro ADME, human; details: 21 h
How it was run: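 Full-thickness human abdominal skin in vertical Franz cells (2 cm orifice, nine cells per treatment) at 32 °C, with stirred EpiLife plus keratinocyte supplement as receptor. 0.1% w/v hydroalcoholic gel applied for 21 h. Surface excess removed, stratum corneum tape-stripped 12 times, then epidermis and dermis heat-separated and quantified. LOQ 3 ng/biopsy; Mann–Whitney comparison.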

20-isomer in equilibrated mixture [1]: 86–88%
Structure (SMILES): CCc1noc(CC)c1C(=O)OC1C(CO)=CC2C(=O)C3(C=C(C)C(O)C13O)C(C)CC1C2C1(C)C (stereo not shown) [compound 8, Ingenol-5-(3,5-Diethylisoxazole-4-Carboxylate)]
fold less potent in neutrophil activation assay (Neutrophil granulocytes): ~56 fold | fold less potent in IL-8 release assay [2]: approximately tenfold

Structure (SMILES): CC1=C[C@]23C(=O)[C@@H](C=C(CO)[C@@H](O)[C@]2(O)[C@H]1O)[C@H]1[C@@H](C[C@H]3C)C1(C)C [Ingenol]
biological activity [3]: lacks biological activity

Structure (SMILES): C/C=C(/C)C(=O)O[C@H]1C(C)=C[C@]23C(=O)[C@@H](C=C(CO)[C@@H](O)[C@]12O)[C@H]1[C@@H](C[C@H]3C)C1(C)C [Ingenol mebutate, Ingenol 3-Angelate]
animals remaining tumor free (overall tumor free survival) (B16 melanoma): 45% | compound recovered [4]: 60% | antitumor effect (UV-induced skin tumors; 0.05% gel): slightly weaker effect | antitumor effect (UV-induced skin tumors; 0.1% gel): comparable effect | tumor clearance (UV-induced skin tumors; topical gel, SKH1 mice, largely maintained 5 weeks post treatment): more than 50% | growth inhibition [5]: Total growth inhibition without obvious signs of toxicity | cytotoxicity or apoptosis (viability, caspase 3/7) [6]: No signs of cytotoxicity or apoptosis | transcription of intermediate (INVL) and late (TGM1, FLG, LOR) keratinocyte differentiation markers ([7]; 100 nM, 72 h, low calcium medium): stimulated transcription | decrease of concentration ([8]; 0.05% gel, after 6 months storage at 25 °C/60%RH): 8.0 % of label claim | Largest single impurity (5-isomer re-arrangement product) ([8]; 6 months): 5.1 area % | Largest single impurity (5-isomer re-arrangement product) ([8]; Start): 0.2 area % | local skin reaction (LSR) [9]: robust LSR response | time of peak local skin reaction [9]: 24 h | logD at 24 h (Distribution coefficient): 3.5 | epidermal relative to dermal concentration ([10]; 0.1% gel): more than 100 fold | Dermal exposure level ([10]; 0.1% in hydroalcoholic gel, topical): 364 ± 64 nM | epidermal concentration level ([10]; 0.1% in hydroalcoholic gel, topical, stratum corneum removed): 100 µM

stability over time ([1]; 24 h): did not change over time
Structure (SMILES): CCc1noc(CC)c1C(=O)OCC1=CC2C(=O)C3(C=C(C)C(O)C3(O)C1O)C(C)CC1C2C1(C)C (stereo not shown) [compound 9, Ingenol-20-(3,5-Diethylisoxazole-4-Carboxylate)]
fold less potent in neutrophil activation assay (Neutrophil granulocytes): at least 150 fold | fold less potent in IL-8 release assay [2]: at least 150 fold

Structure (SMILES): CN(C)CCCn1cc(C2=C(c3c[nH]c4ccccc34)C(=O)NC2=O)c2ccccc21 [bisindolylmaleimide-1, bisindolylmaleimide I]
effect of pretreatment on marker induction by ingenol derivatives ([7]; 500 nM, 30 min pre-incubation before 100 nM ingenol derivatives): abolished

Source: PMC5120626 (Dermatology and Therapy, 2016)
